The source made the active and inactive calls. The rule behind the calls is not given here.
Assays:
M21 [1] = assay: Cell cycle arrest in human M21 cells assessed as accumulation at S phase at 2 times IC50 after 24 hrs by DAPI staining based flow cytometry relative to control
M21 [2] = assay: Cell cycle arrest in human M21 cells assessed as accumulation at sub-G1 phase at 2 times IC50 after 24 hrs by DAPI staining based flow cytometry relative to control
HT-1080 = assay: Antiproliferative activity against human HT1080 cells after 48 hrs by SRB assay; format: functional, cell-based; settings: HT-1080, 48 h
How it was run: (§1)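 Cells grown in DMEM with 5% FBS at 37 C; seeded per well at 2.5 x 10^3 (HT-1080), 4.0 x 10^3 (HT-29), 3.0 x 10^3 (M21) or 2.5 x 10^3 (MCF7). Drugs from 40 mM DMSO stock, serial dilutions, final 100 µM to 78 nM, DMSO <0.5%.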

M21 [3] = assay: Antiproliferative activity against human M21 cells after 48 hrs by SRB assay; format: functional, cell-based; settings: M21, 48 h
How it was run: as §1

M21 [4] = assay: Cell cycle arrest in human M21 cells assessed as accumulation at G0/G1 phase at 2 times IC50 after 24 hrs by DAPI staining based flow cytometry relative to control
HT-29 = assay: Antiproliferative activity against human HT-29 cells after 48 hrs by SRB assay; format: functional, cell-based; settings: HT-29, 48 h
How it was run: as §1

MCF7 = assay: Antiproliferative activity against human MCF7 cells after 48 hrs by SRB assay; format: functional, cell-based; settings: MCF7, 48 h
How it was run: as §1

M21 [5] = assay: Cell cycle arrest in human M21 cells assessed as accumulation at G2/M phase at 2 times IC50 after 24 hrs by DAPI staining based flow cytometry relative to control
[6] = Alkylating activity at DNA (unknown origin) after 90 mins by colorimetric NBP assay relative to chlorambucil; format: functional
How it was run: (§2)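 NBP alkylation kinetics (Bardos colorimetric method): 400 nmol drug in 1 mL ethanol mixed with 1 mL NBP (10% v/v in 95% ethanol), 1 mL 50 mM acetate buffer pH 4.3 and 1 mL ethanol, kept on ice, then heated at 80 C in shaking water bath; stopped on ice 5 min after 0, 30, 60, 90 min. Rate constant from linear regression of absorbance curve; chlorambucil as positive control.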

[7] = Alkylating activity at DNA (unknown origin) after 90 mins by colorimetric NBP assay; format: functional
How it was run: as §2

M21 [8] = assay: Induction of DNA damage in human M21 cells assessed as increase in gammaH2Ax level at 5 times IC50 after 24 hrs by immunofluorescence based epifluorescence microscopy; format: functional, cell-based
How it was run: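 M21 cells (1 x 10^5) on fibronectin-coated (5 µg/mL, 1 h, 37 C) cover slides, 24 h attachment, then drug for 24 h; DMSO 0.25% in medium as control. Fixed with 3.7% formaldehyde, permeabilized with 0.1% saponin/3% BSA, mouse anti-H2AX pS139 (1:8000), DAPI nuclear stain; γH2AX foci imaged by epifluorescence microscopy.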

M21 [9] = assay: Cell cycle arrest in human M21 cells assessed as accumulation at sub-G1 phase at 2 times IC50 after 24 hrs by DAPI staining based flow cytometry relative to control; format: functional
How it was run: (§3)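 Flow cytometry in M21 cells seeded in six-well plates, allowed 24 h, then exposed 24 h to drug (2- or 5-fold IC50); DMSO 0.5% control. Trypsinized, PBS-washed, fixed in ice-cold EtOH, stained with 2 mg/mL DAPI in PBS; sub-G1, G0/G1, S and G2/M fractions measured on LSR II cytometer.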

M21 [10] = assay: Cell cycle arrest in human M21 cells assessed as accumulation at G0/G1 phase at 2 times IC50 after 24 hrs by DAPI staining based flow cytometry relative to control; format: functional
How it was run: as §3

M21 [11] = assay: Cell cycle arrest in human M21 cells assessed as accumulation at G2/M phase at 2 times IC50 after 24 hrs by DAPI staining based flow cytometry relative to control; format: functional
How it was run: as §3

M21 [12] = assay: Cell cycle arrest in human M21 cells assessed as accumulation at S phase at 2 times IC50 after 24 hrs by DAPI staining based flow cytometry relative to control; format: functional
How it was run: as §3

M21 [13] = assay: Induction of DNA damage in human M21 cells assessed as increase in gammaH2Ax level at 5 times IC50 after 24 hrs by immunofluorescence based epifluorescence microscopy

Row | SMILES | Activity (M21 [1]) | Activity (M21 [2]) | IC50 (HT-1080) | IC50 (M21 [3]) | Activity (M21 [4]) | IC50 (HT-29) | IC50 (MCF7) | Activity (M21 [5]) | fold change (FC) [6] | K [7] | Activity (M21 [8]) | Activity (M21 [9]) | Activity (M21 [10]) | Activity (M21 [11]) | Activity (M21 [12]) | Activity (M21 [13])
1 | O=C(NCC1CCCC1)Nc1ccc(S(=O)(=O)Oc2ccccc2I)cc1 | 18.9% | 0.1% | 6.1 µM | 7.6 µM | 56.2% | 7.6 µM | 6.6 µM | 24.8% | – | – | – | – | – | – | – | –
2 | O=C(NCCCCl)Nc1ccc(S(=O)(=O)Oc2ccccc2I)cc1 | 32% | 0.1% | 2.8 µM | 4.6 µM | 54.4% | 9.6 µM | 7.6 µM | 13.5% | 44 | 0.12 ×10⁻³ /s | Active | – | – | – | – | –
3 | CCCNC(=O)Nc1ccc(S(=O)(=O)Oc2ccccc2C(C)C)cc1 | 25.1% | 0.3% | 0.68 µM | 5.1 µM | 64.6% | 6.3 µM | 2.7 µM | 10% | 200 | 0.027 ×10⁻³ /s | – | – | – | – | – | –
4 | O=C(CCCl)Nc1ccc(S(=O)(=O)Oc2ccccc2I)cc1 | – | – | 4.2 µM | 12 µM | – | 14 µM | 8.9 µM | – | 84 | 0.063 ×10⁻³ /s | – | 0.2% | 27.5% | 37.4% | 34.9% | Active
5 | CCCNC(=O)Nc1ccc(S(=O)(=O)Oc2ccccc2I)cc1 | 26.6% | 0.1% | 0.7 µM | 5.4 µM | 62.6% | 6.8 µM | 2.9 µM | 10.7% | 13 | 0.4 ×10⁻³ /s | Active | – | – | – | – | –
6 | CC(C)c1ccccc1OS(=O)(=O)c1ccc(NC(=O)CCCl)cc1 | – | – | 6.5 µM | 14 µM | – | 16 µM | 9 µM | – | 220 | 0.024 ×10⁻³ /s | – | 0.1% | 33.7% | 30.6% | 35.6% | Active
7 | CC(C)c1ccccc1OS(=O)(=O)c1ccc(NC(=O)NCC2CCCC2)cc1 | 14.3% | 0.1% | 6 µM | 6.6 µM | 63.9% | 6.8 µM | 7.1 µM | 21.7% | – | – | – | – | – | – | – | –
8 | CCNC(=O)Nc1ccc(S(=O)(=O)Oc2ccccc2C(C)C)cc1 | 31.5% | 0.8% | 0.25 µM | 4.7 µM | 58.8% | 1.1 µM | 10 µM | 8.9% | 14 | 0.37 ×10⁻³ /s | Active | – | – | – | – | –
9 | CCCC(=O)Nc1ccc(S(=O)(=O)Oc2ccccc2I)cc1 | – | – | 2 µM | 9 µM | – | 11 µM | 9.7 µM | – | 60 | 0.088 ×10⁻³ /s | – | 0.1% | 37% | 40.1% | 22.8% | Active
10 | CC(C)c1ccccc1OS(=O)(=O)c1ccc(NC(=O)C(C)(C)C)cc1 | – | – | 11 µM | 6.2 µM | – | 15 µM | 6.5 µM | – | 780 | 0.007 ×10⁻³ /s | – | 0.4% | 36.7% | 16% | 46.9% | Active
11 | CC(C)c1ccccc1OS(=O)(=O)c1ccc(NC(=O)NCCCl)cc1 | – | – | – | – | – | – | – | – | 1600 | 0.0034 ×10⁻³ /s | – | – | – | – | – | –
12 | CCC(=O)Nc1ccc(S(=O)(=O)Oc2ccccc2C(C)C)cc1 | – | – | 2.1 µM | 11 µM | – | 7.4 µM | 11 µM | – | 17 | 0.31 ×10⁻³ /s | – | 0.6% | 39.6% | 15.4% | 44.4% | Active
13 | O=C(Nc1ccc(S(=O)(=O)Oc2ccccc2I)cc1)NC1CC1 | 26.9% | 0.1% | 1.3 µM | 11 µM | 61.5% | 14 µM | 7.4 µM | 11.5% | – | – | – | – | – | – | – | –
14 | O=C(O)CCCc1ccc(N(CCCl)CCCl)cc1 | – | – | – | – | – | – | – | – | – | 5.3 ×10⁻³ /s | – | – | – | – | – | –
15 | CC(C)c1ccccc1OS(=O)(=O)c1ccc(NC(=O)NC2CCCC2)cc1 | 12.5% | 0.1% | 3.9 µM | 6.1 µM | 60.2% | 7.4 µM | 6.2 µM | 27.2% | – | – | – | – | – | – | – | –
16 | CC(C)c1ccccc1OS(=O)(=O)c1ccc(NC(=O)NCCCCl)cc1 | 38.6% | 0.8% | 2.7 µM | 9.3 µM | 43.4% | 6.9 µM | 7.4 µM | 17.2% | 160 | 0.033 ×10⁻³ /s | Active | – | – | – | – | –
17 | CCCCCNC(=O)Nc1ccc(S(=O)(=O)Oc2ccccc2I)cc1 | 14.7% | 0.1% | 6.9 µM | 5.9 µM | 62.2% | 6.6 µM | 5.4 µM | 23% | – | – | – | – | – | – | – | –
18 | CCNC(=O)Nc1ccc(S(=O)(=O)Oc2ccccc2CC)cc1 | – | – | – | – | – | – | – | – | 170 | 0.032 ×10⁻³ /s | – | – | – | – | – | –
19 | CCCC(=O)Nc1ccc(S(=O)(=O)Oc2ccccc2C(C)C)cc1 | – | – | 0.95 µM | 6.1 µM | – | 4.9 µM | 6.6 µM | – | 14 | 0.37 ×10⁻³ /s | – | 0.7% | 40% | 15.5% | 43.8% | Active
20 | O=C(NCCCl)Nc1ccc(S(=O)(=O)Oc2ccccc2I)cc1 | 30.9% | 0.1% | – | – | 56.8% | – | – | 12.2% | 75 | 0.071 ×10⁻³ /s | – | – | – | – | – | –
21 | CCCCCNC(=O)Nc1ccc(S(=O)(=O)Oc2ccccc2C(C)C)cc1 | 12.2% | 0.3% | 4.7 µM | 4.6 µM | 60.6% | 4.9 µM | 4 µM | 26.9% | – | – | – | – | – | – | – | –
22 | CCC(=O)Nc1ccc(S(=O)(=O)Oc2ccccc2I)cc1 | – | – | 7.2 µM | 11 µM | – | 11 µM | 8.1 µM | – | 11 | 0.49 ×10⁻³ /s | – | 0.2% | 60.4% | 11.4% | 28% | Active
23 | CC(=O)Nc1ccc(S(=O)(=O)Oc2ccccc2C(C)C)cc1 | – | – | 12 µM | 21 µM | – | 23 µM | 16 µM | – | 14 | 0.36 ×10⁻³ /s | – | – | – | – | – | –
24 | CC(C)c1ccccc1OS(=O)(=O)c1cccc(NC(=O)C(C)(C)C)c1 | – | – | 11 µM | 13 µM | – | 19 µM | 14 µM | – | – | – | – | 0.7% | 61.1% | 18.2% | 20% | –
25 | CC(C)c1ccccc1OS(=O)(=O)c1cccc(NC(=O)CCl)c1 | – | – | 0.78 µM | 3.9 µM | – | 4.5 µM | 2.2 µM | – | – | – | – | 0% | 64.1% | 18.8% | 17.1% | –

From ChEMBL document CHEMBL4270536, “Preparation, characterisation and biological evaluation of new N-phenyl amidobenzenesulfonates and N-phenyl ureidobenzenesulfonates inducing DNA double-strand breaks. Part 3. Modulation of ring A” (Eur J Med Chem, 2018)
